Test results: ChEMBL document CHEMBL4477200, “Design, Synthesis, and Preclinical Evaluation of 4-Substituted-5-methyl-furo[2,3-d]pyrimidines as Microtubule Targeting Agents That Are Effective against Multidrug Resistant Cancer Cells” (J Med Chem, 2016)
Calls of active or inactive are those of the source. No cut-off for these calls is given here.

Experiments:
Tubulin (Bos taurus) [1] = target: T1, Tubulin (Bos taurus) (UniProt Q6B856+Q862L2+Q862F3); assay: Inhibition of [3H]colchicine binding to tubulin in bovine brain homogenate at 5 uM incubated for 10 mins by DEAE-cellulose filter assay; type: tissue-based
Tubulin = Tubulin (Bos taurus, UniProt Q6B856+Q862L2+Q862F3); assay: Inhibition of tubulin assembly in bovine brain […] assessed as reduction in turbidity increase preincubated for 15 mins followed by GTP addition measured for 20 mins by spectrophotometric analysis
Procedure, shortened: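 Purified bovine brain tubulin, 1.0 mg/mL (10 µM), was preincubated 15 min at 30 °C in 0.8 M monosodium glutamate (pH 6.6) with compound and 4% DMSO. Mixtures were chilled and 0.4 mM GTP added. Turbidity was followed for 20 min at 30 °C. IC50 is the concentration halving the turbidity increase, interpolated between tested concentrations.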

HeLa [2] = assay: Antiproliferative activity against human HeLa cells after 48 hrs by SRB assay; type: functional, cell-based
Procedure, shortened: (§1)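 SRB assay; IC50 is the mean of three independent experiments, each run in triplicate. Cells were kept at 37 °C under 5% CO2. HeLa and SK-OV-3 lines (parental and MDR1-M6/6) were grown in Basal Medium Eagle with 10% FBS, 1% GlutaMAX and 50 µg/mL gentamycin. HeLa WTβIII was grown in DMEM with 10% FBS.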

SK-OV-3 [3] = assay: Relative ratio of IC50 for human SKOV3 cells expressing MDR1-M6/6 to IC50 for human SKOV3 cells; type: functional
Procedure, shortened: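 Rr is the IC50 in Pgp-expressing SK-OV-3 MDR1-M6/6 cells divided by the IC50 in parental SK-OV-3 cells. Both IC50s come from the SRB assay, averaging three independent experiments run in triplicate.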

SK-OV-3 [4] = assay: Cytotoxicity against human SKOV3 cells assessed as growth inhibition after 48 hrs by SRB assay; type: functional, cell-based; settings: SK-OV-3, 48 h; procedure, shortened: as §1
HeLa [5] = assay: Relative ratio of IC50 for human HeLa cells expressing wild type beta3 tubulin to IC50 for human HeLa cells; type: functional
SK-OV-3 [6] = assay: Antiproliferative activity against multidrug resistant human SKOV3 cells expressing MDR1-M6/6 after 48 hrs by SRB assay; type: functional, cell-based; settings: SK-OV-3, 48 h; procedure, shortened: as §1
Tubulin (Homo sapiens) = Tubulin (Homo sapiens) (UniProt P68371+Q9H4B7+P0DPH7+P68366+Q13509+Q71U36+P04350+Q3ZCM7+P07437+P68363+Q9BQE3+Q6PEY2+Q13885+Q9BVA1+Q9BUF5); assay: Induction of microtubule disruption in human HeLa cells assessed as multipolarization of spindle at 5 times IC50 incubated for 18 hrs by indirect immunofluorescence analysis relative to vehicle-treated control; type: cell-based
Procedure, shortened: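 Mitotic spindles and microtubules were imaged by indirect immunofluorescence with a β-tubulin antibody and compared with vehicle-treated cells.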

HeLa [7] = assay: Antiproliferative activity against multidrug resistant human HeLa cells expressing wild type beta3 tubulin after 48 hrs by SRB assay; type: functional, cell-based; procedure, shortened: as §1
[8] = test system: Tubulin (Rattus norvegicus); assay: Induction of microtubule depolymerization in rat A10 cells at 2 times EC50 incubated for 18 hrs by indirect immunofluorescence analysis
HeLa [9] = assay: Cell cycle arrest in human HeLa cells assessed as accumulation at G2/M phase at 5 times IC50 after 18 hrs by flow cytometry (reference value: 17.11 +/- 1.09%); type: functional
Tubulin (Bos taurus) [10] = target: T1, Tubulin (Bos taurus); assay: Displacement of [3H]colchicine from tubulin in bovine brain homogenate at 1 uM incubated for 10 mins by DEAE-cellulose filter assay; type: tissue-based
MDA-MB-435 = assay: Antitumor activity against human MDA-MB-435 cells xenografted in nude mouse assessed as tumor growth inhibition at 20 mg/kg, ip dosed on days 0 , 2, 4, 6, 8 and 11 relative to control

Compound: COc1ccc(N(c2ncnc3occ(C)c23)C(C)C)cc1
- inhibition (Tubulin (Bos taurus) [1]): 47%
- IC50 (Tubulin): 3000 nM

Compound: CCc1ccc(N(C)c2ncnc3occ(C)c23)cc1
- IC50 (HeLa [2]): 120 nM
- Ratio IC50 (SK-OV-3 [3]): 1
- IC50 (SK-OV-3 [4]): 156 nM
- Ratio IC50 (HeLa [5]): 1.3
- IC50 (SK-OV-3 [6]): 162 nM
- Activity (Tubulin (Homo sapiens)): Active
- IC50 (HeLa [7]): 159 nM
- Activity [8]: Active
- Activity (HeLa [9]): 76.19%

Compound: CSc1ccc(N(C)c2ncnc3occ(C)c23)cc1
- IC50 (HeLa [2]): 15.7 nM
- Ratio IC50 (SK-OV-3 [3]): 1.7
- IC50 (SK-OV-3 [4]): 18.6 nM
- Ratio IC50 (HeLa [5]): 0.9
- IC50 (SK-OV-3 [6]): 32.1 nM
- Activity (Tubulin (Homo sapiens)): Active
- inhibition (Tubulin (Bos taurus) [1]): 94%
- inhibition (Tubulin (Bos taurus) [10]): 79%
- IC50 (HeLa [7]): 14.9 nM
- Activity [8]: Active
- Activity (HeLa [9]): 64.09%
- IC50 (Tubulin): 1200 nM

Compound: CCCCN(c1ccc(OC)cc1)c1ncnc2occ(C)c12
- IC50 (HeLa [2]): 111 nM
- Ratio IC50 (SK-OV-3 [3]): 1.4
- IC50 (SK-OV-3 [4]): 148 nM
- Ratio IC50 (HeLa [5]): 1
- IC50 (SK-OV-3 [6]): 200 nM
- Activity (Tubulin (Homo sapiens)): Active
- inhibition (Tubulin (Bos taurus) [1]): 87%
- inhibition (Tubulin (Bos taurus) [10]): 61%
- IC50 (HeLa [7]): 116 nM
- Activity [8]: Active
- Activity (HeLa [9]): 64.96%
- IC50 (Tubulin): 1300 nM

Compound: COc1ccc(/C=C\c2cc(OC)c(OC)c(OC)c2)cc1O [COMBRETASTATIN A4]
- Activity (HeLa [9]): 67.58%

Compound: CCCN(c1ccc(OC)cc1)c1ncnc2occ(C)c12
- IC50 (HeLa [2]): 33.8 nM
- Ratio IC50 (SK-OV-3 [3]): 1.8
- IC50 (SK-OV-3 [4]): 40.3 nM
- Ratio IC50 (HeLa [5]): 1
- IC50 (SK-OV-3 [6]): 71 nM
- Activity (Tubulin (Homo sapiens)): Active
- inhibition (Tubulin (Bos taurus) [1]): 92%
- inhibition (Tubulin (Bos taurus) [10]): 75%
- IC50 (HeLa [7]): 35.3 nM
- Activity [8]: Active
- Activity (HeLa [9]): 89.25%
- IC50 (Tubulin): 1100 nM

Compound: CC(=O)O[C@H]1C(=O)[C@@]2(C)[C@H]([C@H](OC(=O)c3ccccc3)[C@]3(O)C[C@H](OC(=O)[C@H](O)[C@@H](NC(=O)c4ccccc4)c4ccccc4)C(C)=C1C3(C)C)[C@]1(OC(C)=O)CO[C@@H]1C[C@@H]2O
- TGI (MDA-MB-435): Active

Compound: CCN(c1ccc(OC)cc1)c1ncnc2occ(C)c12
- IC50 (HeLa [2]): 15.8 nM
- Ratio IC50 (SK-OV-3 [3]): 1.3
- IC50 (SK-OV-3 [4]): 14.5 nM
- Ratio IC50 (HeLa [5]): 0.9
- IC50 (SK-OV-3 [6]): 18.3 nM
- Activity (Tubulin (Homo sapiens)): Active
- inhibition (Tubulin (Bos taurus) [1]): 95%
- inhibition (Tubulin (Bos taurus) [10]): 84%
- IC50 (HeLa [7]): 14.6 nM
- Activity [8]: Active
- Activity (HeLa [9]): 63.76%
- IC50 (Tubulin): 970 nM
